Experimental data published in ChEMBL document CHEMBL1681654, “Structure and activity relationship of 2-(substituted benzoyl)-hydroxyindoles as novel CaMKII inhibitors” (Bioorg Med Chem Lett, 2011).

Experiment: Inhibition of recombinant CAMK2 expressed in Sf9 cells after 20 mins
How it was run: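 Baculovirus-expressed CaMKII from infected Sf9 cells (harvested day 3), purified on calmodulin affinity resin. Assayed in 25 mM Tris–HCl pH 7.5, 2 mM DTT, 10 mM MgCl₂, 0.1% CHAPS, 1 mM CaCl₂ with autocamtide-2 substrate, CaM and [γ-³³P]ATP (350–1500 cpm/pmol); 20 min, 30 °C. Reaction spotted onto P30 filtermat, washed with 75 mM phosphoric acid, counted by scintillation.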

Compound | IC50
O=C(c1ccc(-c2ccccc2)cc1)c1cc2cc(O)ccc2[nH]1 | 6.4 µM
O=C(c1cccc(Oc2ccccc2)c1)c1cc2cc(O)ccc2[nH]1 | 1.7 µM
O=C(c1ccc(Oc2ccccc2)cc1)c1cc2ccc(O)cc2[nH]1 | 2.3 µM
O=C(c1ccc(Oc2ccccc2)cc1)c1cc2ccccc2[nH]1 | 7.5 µM
O=C(c1ccc(OC2CCCC2)cc1)c1cc2cc(O)ccc2[nH]1 | 3.9 µM
O=C(c1ccc(OC2CCCCC2)cc1)c1cc2cc(O)ccc2[nH]1 | 2.3 µM
O=C(c1ccc(OC2CCOC2)cc1)c1cc2cc(O)ccc2[nH]1 (stereo unspecified) | 6.8 µM
O=C(c1ccc(OC2CCNCC2)cc1)c1cc2cc(O)ccc2[nH]1 | > 10 µM
CN1CCC(Oc2ccc(C(=O)c3cc4cc(O)ccc4[nH]3)cc2)CC1 | > 10 µM
CC(=O)N1CCC(Oc2ccc(C(=O)c3cc4cc(O)ccc4[nH]3)cc2)CC1 | 9.9 µM
CCOC(=O)Cn1c(C(=O)c2ccc(Oc3ccccc3)cc2)cc2cc(O)ccc21 | 0.77 µM

Next, values leading:

IC50 | Compound
1.6 µM | COc1ccc(S(=O)(=O)N(CCO)c2ccccc2CN(C)C/C=C/c2ccc(Cl)cc2)cc1
10 µM | O=C(c1ccccc1)c1cc2cc(O)ccc2[nH]1
> 10 µM | O=C(c1ccc(F)cc1)c1cc2cc(O)ccc2[nH]1
> 10 µM | O=C(c1ccc(Cl)cc1)c1cc2cc(O)ccc2[nH]1
8.8 µM | Cc1ccc(C(=O)c2cc3cc(O)ccc3[nH]2)cc1
> 10 µM | COc1ccc(C(=O)c2cc3cc(O)ccc3[nH]2)cc1
> 10 µM | O=C(c1ccc(OC(F)(F)F)cc1)c1cc2cc(O)ccc2[nH]1
1.8 µM | O=C(c1cc2cc(O)ccc2[nH]1)c1ccccc1Oc1ccccc1
0.61 µM | O=C(c1ccc(Oc2ccccc2)cc1)c1cc2cc(O)ccc2[nH]1
> 10 µM | O=C(c1ccc(Oc2ccccc2)cc1)c1cc2cc(O)ccc2n1S(=O)(=O)c1ccccc1
1.3 µM | Cn1c(C(=O)c2ccc(Oc3ccccc3)cc2)cc2cc(O)ccc21
1.9 µM | O=C(c1ccc(Oc2ccccc2)cc1)c1cc2cc(O)ccc2n1CCO
1.8 µM | O=C(O)Cn1c(C(=O)c2ccc(Oc3ccccc3)cc2)cc2cc(O)ccc21
> 10 µM | O=C(c1ccc(Oc2ccccc2)cc1)c1cc2nc(O)ccc2[nH]1
6.8 µM | O=C(c1ccc(Oc2ccccc2)cc1)c1cc2cc(O)ncc2[nH]1
